Measurements reported in ChEMBL document CHEMBL1275385, “Discovery and biological evaluation of potent, selective, orally bioavailable, pyrazine-based blockers of the Na(v)1.8 sodium channel with efficacy in a model of neuropathic pain” (Bioorg Med Chem, 2010).
pIC50: −log10 of the molar value. ≈ marks a conversion by molar mass, not a printed value. Calls of active or inactive are those of the source.

How the values were obtained:
[1] = target: Sodium channel protein type 10 subunit alpha (Rattus norvegicus, UniProt Q62968); test: Inhibition of tetrodotoxin-resistant NaV1.8 in rat dorsal root ganglion neurons at holding potential -100 mV by whole-cell patch clamp electrophysiology assay; assay type: tissue-based
[2] = target: Sodium channel protein type 10 subunit alpha (Mus musculus, UniProt Q6QIY3); test: Inhibition of mouse NaV1.8 expressed in HEK293 cells by isotopic efflux assay; assay type: cell-based
Sodium channel protein type 10 subunit alpha (Mus musculus, UniProt Q6QIY3), sequence (Q6QIY3 whole entry): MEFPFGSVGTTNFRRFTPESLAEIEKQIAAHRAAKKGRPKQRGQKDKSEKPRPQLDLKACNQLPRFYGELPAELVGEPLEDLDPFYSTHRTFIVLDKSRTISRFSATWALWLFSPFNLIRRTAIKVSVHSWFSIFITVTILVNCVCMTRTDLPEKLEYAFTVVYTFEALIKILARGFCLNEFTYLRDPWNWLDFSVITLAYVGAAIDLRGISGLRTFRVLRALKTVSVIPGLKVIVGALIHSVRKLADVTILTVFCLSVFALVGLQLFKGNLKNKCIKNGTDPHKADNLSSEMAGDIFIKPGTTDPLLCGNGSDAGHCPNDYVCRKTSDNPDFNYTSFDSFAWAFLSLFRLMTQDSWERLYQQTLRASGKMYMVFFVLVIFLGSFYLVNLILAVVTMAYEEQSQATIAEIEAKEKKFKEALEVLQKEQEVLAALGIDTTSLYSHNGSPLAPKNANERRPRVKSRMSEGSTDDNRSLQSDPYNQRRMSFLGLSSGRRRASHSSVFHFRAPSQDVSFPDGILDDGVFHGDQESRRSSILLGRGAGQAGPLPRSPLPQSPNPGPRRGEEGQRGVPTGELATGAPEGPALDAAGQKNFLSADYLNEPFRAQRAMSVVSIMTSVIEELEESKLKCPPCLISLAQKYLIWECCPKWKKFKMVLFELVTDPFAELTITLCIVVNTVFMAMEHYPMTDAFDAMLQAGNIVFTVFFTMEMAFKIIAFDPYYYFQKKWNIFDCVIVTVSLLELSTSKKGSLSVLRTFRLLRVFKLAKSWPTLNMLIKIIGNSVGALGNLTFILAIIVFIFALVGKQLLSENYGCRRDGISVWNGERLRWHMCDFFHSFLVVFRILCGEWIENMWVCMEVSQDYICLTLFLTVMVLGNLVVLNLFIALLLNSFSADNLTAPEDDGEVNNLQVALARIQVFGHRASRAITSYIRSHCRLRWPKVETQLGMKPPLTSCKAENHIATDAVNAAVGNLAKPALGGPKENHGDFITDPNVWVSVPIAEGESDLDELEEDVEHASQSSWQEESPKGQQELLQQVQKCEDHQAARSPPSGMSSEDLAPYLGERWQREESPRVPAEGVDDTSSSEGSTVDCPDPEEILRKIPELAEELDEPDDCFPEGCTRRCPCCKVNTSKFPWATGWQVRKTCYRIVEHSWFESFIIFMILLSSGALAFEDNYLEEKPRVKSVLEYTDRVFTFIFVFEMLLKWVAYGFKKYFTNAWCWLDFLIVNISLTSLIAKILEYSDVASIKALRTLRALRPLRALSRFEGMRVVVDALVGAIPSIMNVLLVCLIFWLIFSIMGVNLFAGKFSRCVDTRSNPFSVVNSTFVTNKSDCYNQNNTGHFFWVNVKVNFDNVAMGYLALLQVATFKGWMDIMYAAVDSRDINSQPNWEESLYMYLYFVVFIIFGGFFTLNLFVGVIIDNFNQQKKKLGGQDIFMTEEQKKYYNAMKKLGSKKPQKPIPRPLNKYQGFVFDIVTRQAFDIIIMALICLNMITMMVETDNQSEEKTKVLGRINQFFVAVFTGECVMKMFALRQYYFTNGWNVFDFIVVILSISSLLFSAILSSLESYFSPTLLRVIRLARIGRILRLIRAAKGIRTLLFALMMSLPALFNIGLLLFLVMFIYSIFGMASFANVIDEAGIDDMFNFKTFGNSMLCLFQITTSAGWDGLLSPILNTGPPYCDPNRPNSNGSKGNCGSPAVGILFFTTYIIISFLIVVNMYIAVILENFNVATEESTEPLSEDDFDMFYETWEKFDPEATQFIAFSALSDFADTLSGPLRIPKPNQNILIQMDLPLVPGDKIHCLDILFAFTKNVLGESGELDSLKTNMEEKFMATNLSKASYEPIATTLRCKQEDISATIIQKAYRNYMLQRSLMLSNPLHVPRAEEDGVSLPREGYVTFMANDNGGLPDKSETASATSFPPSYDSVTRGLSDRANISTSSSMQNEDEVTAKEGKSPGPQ
Outline: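 HEK293 cells stably expressing mouse Nav1.8 were loaded overnight with radiotracer, then stimulated. Efflux was read at a single time point on the linear part of the efflux curve. % inhibition = (1 − [test − reference blocker]/[control − reference blocker]) × 100. Eight-point concentration–response curves run in duplicate gave the IC50.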

[3] = target: Sodium channel protein type 10 subunit alpha (Homo sapiens, UniProt Q9Y5Y9); test: Inhibition of human recombinant NaV1.8 expressed in HEK293 cells by conventional voltage clamp electrophysiology assay; assay type: cell-based
Sodium channel protein type 10 subunit alpha (Homo sapiens, UniProt Q9Y5Y9), sequence (Q9Y5Y9 whole entry, the tested form may be a part): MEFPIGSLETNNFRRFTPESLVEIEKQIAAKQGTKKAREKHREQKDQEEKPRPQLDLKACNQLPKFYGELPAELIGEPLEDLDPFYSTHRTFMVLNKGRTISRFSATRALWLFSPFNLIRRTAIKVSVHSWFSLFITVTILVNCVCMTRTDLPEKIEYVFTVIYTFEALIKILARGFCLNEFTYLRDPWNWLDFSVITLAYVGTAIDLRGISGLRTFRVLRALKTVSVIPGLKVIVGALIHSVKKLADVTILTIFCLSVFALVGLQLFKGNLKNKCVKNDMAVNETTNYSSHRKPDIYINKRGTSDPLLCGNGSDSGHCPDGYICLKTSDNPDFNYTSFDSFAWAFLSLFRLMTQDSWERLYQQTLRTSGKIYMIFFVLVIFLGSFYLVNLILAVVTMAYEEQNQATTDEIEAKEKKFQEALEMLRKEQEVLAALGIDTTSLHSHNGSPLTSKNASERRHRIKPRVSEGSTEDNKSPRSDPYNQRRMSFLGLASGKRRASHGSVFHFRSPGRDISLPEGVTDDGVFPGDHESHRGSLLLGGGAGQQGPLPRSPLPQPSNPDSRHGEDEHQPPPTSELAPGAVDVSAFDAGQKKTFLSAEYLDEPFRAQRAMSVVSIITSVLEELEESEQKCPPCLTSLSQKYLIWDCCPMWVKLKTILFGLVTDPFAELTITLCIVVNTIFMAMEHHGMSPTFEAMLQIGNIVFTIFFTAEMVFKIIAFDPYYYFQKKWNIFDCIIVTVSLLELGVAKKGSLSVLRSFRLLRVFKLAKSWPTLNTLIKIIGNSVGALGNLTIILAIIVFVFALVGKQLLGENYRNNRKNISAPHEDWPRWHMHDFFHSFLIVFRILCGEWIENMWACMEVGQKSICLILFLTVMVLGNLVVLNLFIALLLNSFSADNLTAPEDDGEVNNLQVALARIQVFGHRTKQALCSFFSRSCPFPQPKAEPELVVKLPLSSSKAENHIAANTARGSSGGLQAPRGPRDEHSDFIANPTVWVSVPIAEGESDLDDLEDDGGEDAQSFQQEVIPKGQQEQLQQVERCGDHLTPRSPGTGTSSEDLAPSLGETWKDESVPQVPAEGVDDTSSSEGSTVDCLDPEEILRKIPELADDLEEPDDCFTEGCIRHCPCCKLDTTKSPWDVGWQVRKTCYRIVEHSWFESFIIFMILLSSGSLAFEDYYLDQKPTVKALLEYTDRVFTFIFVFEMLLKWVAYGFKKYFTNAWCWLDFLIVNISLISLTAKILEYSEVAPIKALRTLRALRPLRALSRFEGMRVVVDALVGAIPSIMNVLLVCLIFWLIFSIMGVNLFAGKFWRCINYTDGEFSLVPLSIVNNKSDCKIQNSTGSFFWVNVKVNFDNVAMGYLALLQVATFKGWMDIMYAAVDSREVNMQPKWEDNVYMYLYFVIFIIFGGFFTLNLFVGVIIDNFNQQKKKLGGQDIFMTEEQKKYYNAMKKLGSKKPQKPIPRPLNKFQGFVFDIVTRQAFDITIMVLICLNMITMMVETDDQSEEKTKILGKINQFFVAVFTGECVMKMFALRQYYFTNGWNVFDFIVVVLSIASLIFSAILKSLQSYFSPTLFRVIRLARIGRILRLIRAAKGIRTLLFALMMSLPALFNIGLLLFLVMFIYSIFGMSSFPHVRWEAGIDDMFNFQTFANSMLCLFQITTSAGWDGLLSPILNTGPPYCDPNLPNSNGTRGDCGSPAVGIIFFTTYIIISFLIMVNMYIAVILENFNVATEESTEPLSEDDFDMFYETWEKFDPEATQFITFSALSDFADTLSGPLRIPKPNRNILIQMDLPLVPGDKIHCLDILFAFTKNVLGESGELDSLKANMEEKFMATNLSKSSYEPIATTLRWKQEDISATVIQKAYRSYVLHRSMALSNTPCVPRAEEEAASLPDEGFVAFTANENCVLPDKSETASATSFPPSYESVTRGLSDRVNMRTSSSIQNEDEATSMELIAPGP
Outline: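 HEK-293 cells stably expressing human Nav1.8 were recorded by conventional whole-cell voltage clamp with the holding potential at the inactivation V1/2, −40 mV. DMSO stocks (10 mM) were diluted into extracellular solution (final DMSO <0.1%) and gravity-perfused at 1–2 mL/min at 21–25 °C. Each compound was run at 1–3 concentrations with 2–6 measurements each; estimates averaged.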

[4] = target: T1, Sodium channel protein type 2 subunit alpha (Homo sapiens, UniProt Q99250); test: Inhibition of human recombinant NaV1.2 by electrophysiology
Outline: (§1)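 Whole-cell voltage clamp of HEK-293 cells expressing recombinant human Nav1.2. Membrane potential was held at the V1/2 of steady-state inactivation, −60 mV. Compounds came from 10 mM DMSO stocks, diluted in extracellular solution (final DMSO <0.1%) and perfused at 1–2 mL/min at room temperature (21–25 °C). Tested at 1–3 concentrations with 2–6 measurements each; estimates averaged. Single-point data given as % inhibition at 3 µM.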

[5] = Aqueous solubility of the compound; assay type: physicochemical; conditions: buffer
Homo sapiens = organism: Homo sapiens; test: Selectivity ratio of IC50 for human NAv1.8 to IC50 for human Nav1.2
Outline: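 Ratio of the IC50 values from whole-cell voltage clamp of human Nav1.8 (held at −40 mV) and human Nav1.2 (held at −60 mV), both expressed in HEK-293 cells. Each channel was held at its inactivation V1/2.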

Rattus norvegicus [6] = test: Analgesic activity in po dosed Sprague-Dawley rat L5/L6 spinal nerve injury Chung model of neuropathic pain assessed as reduction of von Frey hair-induced paw withdrawal threshold administered 60 mins before von Frey hair challenge; assay type: functional
Outline: (§2)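 Rats with L5/L6 spinal nerve ligation (Kim and Chung method) dosed orally at 10, 30 or 100 mg/kg, 60 min before von Frey testing of paw withdrawal threshold on the injured and contralateral sides. At least six animals per group, compared with vehicle-treated animals; mean ± SEM, ANOVA with post-hoc tests (P <0.05). ED50 estimated by least-squares linear regression.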

[7] = Clearance in rat microsomes; assay type: ADME, Liver, Microsome
[8] = Oral bioavailability in rat at 3 mg/kg; assay type: ADME, organism-based; conditions: in vivo
Outline: (§3)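 Rat pharmacokinetics (n = 3) after a single 3 mg/kg iv or po dose. Plasma clearance, Vss, half-life and oral bioavailability were derived from plasma exposure.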

[9] = Half life in rat at 3 mg/kg, po; assay type: ADME, organism-based; design: dose 3 mg/kg, route oral; conditions: in vivo; outline: as §3
[10] = Half life in rat at 3 mg/kg, iv; assay type: ADME, organism-based; design: dose 3 mg/kg, route intravenous; conditions: in vivo; outline: as §3
[11] = Cmax in rat at 3 mg/kg, po; assay type: ADME, organism-based; design: dose 3 mg/kg, route oral; conditions: in vivo
[12] = Volume of distribution at steady state in rat at 3 mg/kg, iv; assay type: ADME, organism-based; design: dose 3 mg/kg, route intravenous; conditions: in vivo, read-out: Vdss; outline: as §3
Plasma = test: Plasma protein binding in rat; assay type: ADME, cell-free
[13] = target: Beta-2 adrenergic receptor (Homo sapiens) (UniProt P07550); test: Inhibition of human adrenergic beta2 receptor at 10 uM
Beta-2 adrenergic receptor (Homo sapiens), sequence (P07550 whole entry, looked up): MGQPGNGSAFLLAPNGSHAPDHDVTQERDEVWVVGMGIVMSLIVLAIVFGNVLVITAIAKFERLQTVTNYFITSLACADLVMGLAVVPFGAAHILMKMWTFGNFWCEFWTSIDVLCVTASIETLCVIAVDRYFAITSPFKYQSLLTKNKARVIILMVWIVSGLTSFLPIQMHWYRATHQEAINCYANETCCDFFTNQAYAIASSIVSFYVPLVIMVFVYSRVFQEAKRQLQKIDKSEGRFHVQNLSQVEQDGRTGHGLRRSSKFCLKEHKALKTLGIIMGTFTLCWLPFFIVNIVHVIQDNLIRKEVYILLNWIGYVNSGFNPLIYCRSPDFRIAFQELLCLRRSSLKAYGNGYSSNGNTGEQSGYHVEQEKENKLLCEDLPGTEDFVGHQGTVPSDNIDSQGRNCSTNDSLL

[14] = Inhibition of BZD receptor at 10 uM
[15] = target: Substance-P receptor (Homo sapiens) (UniProt P25103); test: Inhibition of human NK1 receptor at 10 uM
Substance-P receptor (Homo sapiens), sequence (P25103 whole entry): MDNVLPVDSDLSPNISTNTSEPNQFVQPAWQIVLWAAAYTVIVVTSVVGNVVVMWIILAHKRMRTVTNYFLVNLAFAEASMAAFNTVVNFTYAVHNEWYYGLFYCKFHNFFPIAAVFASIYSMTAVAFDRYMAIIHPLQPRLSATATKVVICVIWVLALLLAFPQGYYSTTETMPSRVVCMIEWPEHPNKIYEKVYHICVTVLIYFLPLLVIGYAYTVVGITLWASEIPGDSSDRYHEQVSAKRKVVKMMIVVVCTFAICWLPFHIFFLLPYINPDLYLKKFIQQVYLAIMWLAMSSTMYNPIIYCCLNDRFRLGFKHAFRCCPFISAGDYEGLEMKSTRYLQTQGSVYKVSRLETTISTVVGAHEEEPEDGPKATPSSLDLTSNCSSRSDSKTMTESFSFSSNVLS

[16] = Selectivity ratio of IC50 for human NaV1.8 to IC50 for human Nav1.2
[17] = target: T1, Sodium channel protein type 2 subunit alpha; test: Inhibition of human recombinant NaV1.2 at 3 uM by electrophysiology; outline: as §1
Rattus norvegicus [18] = test: Analgesic activity in Sprague-Dawley rat L5/L6 spinal nerve injury Chung model of neuropathic pain assessed as reduction of von Frey hair-induced paw withdrawal threshold at 100 mg/kg, po administered 60 mins before von Frey hair challenge; assay type: functional; outline: as §2
[19] = Selectivity ratio of IC50 for tetrodotoxin-resistant NaV1.8 in rat dorsal root ganglion neurons to IC50 for human Nav1.2; assay type: tissue-based
Outline: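 Ratio of the IC50 for native TTX-resistant current in dissociated rat DRG neurons (held at V1/2, −40 mV) to the IC50 for recombinant human Nav1.2 in HEK-293 cells (held at −60 mV).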

Row | SMILES | pIC50 [1] | pIC50 [2] | pIC50 [3] | pIC50 [4] | solubility [5] | CL [7] | also measured
1 | COc1cc(NC(=O)c2cncc(-c3ccc(Cl)cc3)n2)cc(OC)c1 | 6.72 | 5.97 | 8.22 | 5.21 | < 0.1 µg/mL | – | Ratio IC50 (Homo sapiens): > 1000
2 | O=C(NCc1cccnc1N1CCCC1)c1cncc(-c2ccc(Cl)cc2)n1 | 6.26 | 6.68 | 7.52 | 6.00 | 0.65 µg/mL (≈ 1.65 µM) | – | –
3 | O=C(Nc1cccnc1)c1cncc(-c2ccc(Cl)cc2)n1 | – | 4.74 | – | – | – | – | –
4 | CCOc1ccc(-c2cncc(C(=O)Nc3cccc(C)c3)n2)cc1 | 7.17 | 6.19 | 9.00 | 6.00 | < 0.1 µg/mL | – | –
5 | O=C(NCc1cccnc1N1CCOCC1)c1cncc(-c2ccc(OC(F)(F)F)cc2)n1 | 7.07 | 6.32 | 7.72 | 5.82 | > 50 µg/mL | – | Activity (Rattus norvegicus [6]): Dose-dependent effect; ED50 (Rattus norvegicus [6]): 78 mg/kg; clearance [7]: 98 µL/min; Ratio IC50 (Homo sapiens): 79; bioavailability [8]: 18.2%; half-life [9]: 1.6 h; half-life [10]: 1.9 h; Cmax [11]: 0.15 µg/mL; Vd [12]: 3.3 L/kg; Activity (Plasma): 93.2%; inhibition [13]: > 60%; inhibition [14]: > 60%; inhibition [15]: > 60%
6 | O=C(NCCc1ccc(Cl)cc1)c1cncc(-c2ccc(Cl)cc2)n1 | 6.44 | 5.57 | 7.72 | 6.00 | < 0.1 µg/mL | – | Ratio IC50 (Homo sapiens): 53; Ratio IC50 [16]: 53
7 | O=C(NCc1cccnc1N1CCOCC1)c1cncc(-c2ccc(Cl)cc2)n1 | 6.55 | 5.60 | 7.43 | – | 2.7 µg/mL (≈ 6.59 µM) | 410 µL/min | inhibition [17]: 11%
8 | Cc1cccc(NC(=O)c2cncc(-c3ccc(OC(F)(F)F)cc3)n2)c1 | 7.80 | 7.18 | 8.30 | 5.66 | < 0.1 µg/mL | – | –
9 | CCOc1ccc(-c2cncc(C(=O)NCc3ccccc3C)n2)cc1 | 7.72 | 6.96 | 8.70 | 6.33 | 0.14 µg/mL (≈ 0.403 µM) | 630 µL/min | –
10 | Cc1cc(C)cc(NC(=O)c2cncc(-c3ccc(C#N)cc3)n2)c1 | 7.08 | 6.33 | 8.10 | 5.80 | 0.03 µg/mL (≈ 0.0914 µM) | 140 µL/min | inhibition in vivo at 100 mg/kg (Rattus norvegicus [18]): < 20%; bioavailability [8]: 0%; half-life [10]: 1.6 h; Vd [12]: 5.1 L/kg; Activity (Plasma): 55.2%; inhibition [13]: inactive; inhibition [14]: inactive; inhibition [15]: inactive
11 | CCOc1ccc(-c2cncc(C(=O)Nc3cc(C)cc(C)c3)n2)cc1 | 7.92 | 7.25 | 8.70 | 6.44 | < 0.1 µg/mL | – | –
12 | CC(C)Oc1cccc(NC(=O)c2cncc(-c3ccc(C#N)cc3)n2)c1 | 6.89 | 6.14 | 7.31 | 5.04 | 0.08 µg/mL (≈ 0.223 µM) | 120 µL/min | –
13 | O=C(NCc1cccnc1)c1cncc(-c2ccc(Cl)cc2)n1 | – | 4.96 | – | – | 1 µg/mL (≈ 3.08 µM) | – | –
14 | Cc1ccccc1CNC(=O)c1cncc(-c2ccc(Cl)cc2)n1 | 6.96 | 5.87 | 7.57 | – | < 0.1 µg/mL | – | inhibition [17]: 2%
15 | Cc1cc(C)cc(NC(=O)c2cncc(-c3ccc(OC(F)(F)F)cc3)n2)c1 | – | 7.24 | – | – | < 0.1 µg/mL | – | inhibition [17]: 93%
16 | O=C(NCc1cccnc1Cl)c1cncc(-c2ccc(OC(F)(F)F)cc2)n1 | 7.05 | 5.99 | 7.00 | 5.41 | – | 143 µL/min | –
17 | O=C(NCc1ccncc1N1CCOCC1)c1cncc(-c2ccc(Cl)cc2)n1 | – | 5.38 | 6.49 | – | – | – | –
18 | Cc1ccccc1CNC(=O)c1cncc(-c2ccc(C#N)cc2)n1 | 6.35 | 5.03 | 6.82 | 6.00 | 0.35 µg/mL (≈ 1.07 µM) | – | –
19 | O=C(NCc1cnccc1N1CCOCC1)c1cncc(-c2ccc(Cl)cc2)n1 | – | 4.54 | – | – | – | – | –
20 | Cc1ccccc1CNC(=O)c1cncc(-c2ccc(OC(F)(F)F)cc2)n1 | 6.77 | 6.62 | 7.74 | 5.92 | – | – | –
21 | Cc1cccc(NC(=O)c2cncc(-c3ccc(Cl)cc3)n2)c1 | 6.55 | 6.02 | 8.22 | 5.09 | < 0.1 µg/mL | – | Ratio IC50 (Homo sapiens): > 1000
22 | Cc1cc(C)cc(NC(=O)c2cncc(-c3ccc(Cl)cc3)n2)c1 | 7.28 | 6.31 | 8.52 | 5.30 | < 0.1 µg/mL | 83 µL/min | Ratio IC50 (Homo sapiens): > 1000; Ratio IC50 [19]: > 1600
23 | COc1cc(NC(=O)c2ccc(-c3ccc(Cl)cc3)o2)cc(OC)c1 | – | – | – | – | < 0.1 µg/mL | 140 µL/min | –
